In brackets after ≈: the same amount, converted by molar mass.
Tests used:
Type in all cases: functional
[1] = test system: Plasmodium falciparum; test: Antimalarial schizonticidal activity against Plasmodium falciparum 3D7 infected erythrocytes at 10 ug/ml after 30-39 hrs
In short: (§1)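 Schizont maturation test (WHO protocol, minor modifications): drug dilutions in complete RPMI 1640 with parasite added. Final culture was 3–4% hematocrit and 1.0–2.0% parasitized erythrocytes (>95% rings), with 0.5% AlbuMax II and 15 µM hypoxanthine. Incubated 30–39 h at 37 °C under 5% CO2. Giemsa-stained thin smears were scored for schizont maturation relative to untreated controls, giving % schizont inhibition at each concentration.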

[2] = test system: Plasmodium falciparum; test: Antimalarial schizonticidal activity against Plasmodium falciparum 3D7 infected erythrocytes at 5 ug/ml after 30-39 hrs; in short: as §1
[3] = test system: Plasmodium falciparum; test: Antimalarial schizonticidal activity against Plasmodium falciparum 3D7 infected erythrocytes at 2.5 ug/ml after 30-39 hrs; in short: as §1
[4] = test system: Plasmodium falciparum; test: Antimalarial schizonticidal activity against Plasmodium falciparum 3D7 infected erythrocytes at 1.25 ug/ml after 30-39 hrs; in short: as §1
[5] = test system: Plasmodium falciparum; test: Antimalarial schizonticidal activity against Plasmodium falciparum 3D7 infected erythrocytes at 0.78 ug/ml after 30-39 hrs; in short: as §1
[6] = test system: Plasmodium falciparum; test: Antimalarial schizonticidal activity against Plasmodium falciparum 3D7 infected erythrocytes at 0.39 ug/ml after 30-39 hrs; in short: as §1
[7] = test system: Plasmodium falciparum; test: Antimalarial schizonticidal activity against Plasmodium falciparum 3D7 infected erythrocytes at 0.09 ug/ml after 30-39 hrs; in short: as §1
[8] = test system: Plasmodium falciparum; test: Antimalarial activity schizonticidal against Plasmodium falciparum 3D7 infected erythrocytes at 0.05 ug/ml after 30-39 hrs; in short: as §1
[9] = test system: Plasmodium falciparum; test: Antimalarial schizonticidal activity against Plasmodium falciparum 3D7 infected erythrocytes at 0.19 ug/ml after 30-39 hrs; in short: as §1
[10] = test system: Plasmodium falciparum; test: Antimalarial schizonticidal activity against Plasmodium falciparum 3D7 infected erythrocytes after 30-39 hrs; in short: as §1

## CCOC(=O)C1=C(Nc2ccc(OC)cc2)CC(c2cccc(Cl)c2)N(c2ccc(OC)cc2)C1c1cccc(Cl)c1 (centres undefined)
[1]
  inhibition at 10 µg/mL: 100%
[2]
  inhibition at 5 µg/mL: 92%
[3]
  inhibition at 2.5 µg/mL: 50%
[4]
  inhibition at 1.25 µg/mL: 16%

## COC(=O)C1=C(Nc2ccc(Cl)cc2)CC(c2ccc(OC)cc2)N(c2ccc(Cl)cc2)C1c1ccc(OC)cc1 (centres undefined)
[1]
  inhibition at 10 µg/mL: 100%
[2]
  inhibition at 5 µg/mL: 100%
[3]
  inhibition at 2.5 µg/mL: 100%
[4]
  inhibition at 1.25 µg/mL: 100%
[5]
  inhibition at 0.78 µg/mL: 95%
[6]
  inhibition at 0.39 µg/mL: 75%
[7]
  inhibition at 0.09 µg/mL: 33%
[8]
  inhibition at 0.05 µg/mL: 16%
[9]
  inhibition at 0.19 µg/mL: 41%

## COC(=O)C1=C(Nc2ccc(OC)cc2)CC(c2ccc(Br)cc2)N(c2ccc(OC)cc2)C1c1ccc(Br)cc1 (centres undefined)
[1]
  inhibition at 10 µg/mL: 100%
[2]
  inhibition at 5 µg/mL: 100%
[3]
  inhibition at 2.5 µg/mL: 95%
[4]
  inhibition at 1.25 µg/mL: 33%

## COC(=O)C1=C(Nc2ccc(OC)cc2)CC(c2ccc(OC)cc2)N(c2ccc(OC)cc2)C1c1ccc(OC)cc1 (centres undefined)
[1]
  inhibition at 10 µg/mL: 100%
[2]
  inhibition at 5 µg/mL: 100%
[3]
  inhibition at 2.5 µg/mL: 90%
[4]
  inhibition at 1.25 µg/mL: 86%

## COC(=O)C1=C(Nc2ccccc2)CC(c2ccc(OCc3ccccc3)cc2)N(c2ccccc2)C1c1ccc(OCc2ccccc2)cc1 (centres undefined)
[1]
  inhibition at 10 µg/mL: 23%
[2]
  inhibition at 5 µg/mL: 2%
[3]
  inhibition at 2.5 µg/mL: 2%
[4]
  inhibition at 1.25 µg/mL: 0%

## COC(=O)C1=C(Nc2ccc(OC)cc2)CC(c2cccc(Cl)c2)N(c2ccc(OC)cc2)C1c1cccc(Cl)c1 (centres undefined)
[1]
  inhibition at 10 µg/mL: 100%
[2]
  inhibition at 5 µg/mL: 100%
[3]
  inhibition at 2.5 µg/mL: 100%
[4]
  inhibition at 1.25 µg/mL: 33%

## COC(=O)C1=C(Nc2ccccc2)CC(c2ccc(OC)cc2)N(c2ccccc2)C1c1ccc(OC)cc1 (centres undefined)
[1]
  inhibition at 10 µg/mL: 100%
[2]
  inhibition at 5 µg/mL: 100%
[3]
  inhibition at 2.5 µg/mL: 100%
[4]
  inhibition at 1.25 µg/mL: 100%
[5]
  inhibition at 0.78 µg/mL: 94%
[6]
  inhibition at 0.39 µg/mL: 67%
[7]
  inhibition at 0.09 µg/mL: 45%
[8]
  inhibition at 0.05 µg/mL: 25%
[9]
  inhibition at 0.19 µg/mL: 47%

## COC(=O)C1=C(Nc2ccc(Cl)cc2)CC(c2ccc(Br)cc2)N(c2ccc(Cl)cc2)C1c1ccc(Br)cc1 (centres undefined)
[1]
  inhibition at 10 µg/mL: 33%
[2]
  inhibition at 5 µg/mL: 0%
[3]
  inhibition at 2.5 µg/mL: 0%
[4]
  inhibition at 1.25 µg/mL: 0%

## COC(=O)C1=C(Nc2ccccc2)CC(c2ccc(F)cc2)N(c2ccccc2)C1c1ccc(F)cc1 (centres undefined)
[1]
  inhibition at 10 µg/mL: 100%
[2]
  inhibition at 5 µg/mL: 100%
[3]
  inhibition at 2.5 µg/mL: 100%
[4]
  inhibition at 1.25 µg/mL: 100%
[5]
  inhibition at 0.78 µg/mL: 100%
[6]
  inhibition at 0.39 µg/mL: 100%
[7]
  inhibition at 0.09 µg/mL: 33%
[8]
  inhibition at 0.05 µg/mL: 16%
[9]
  inhibition at 0.19 µg/mL: 75%

## COC(=O)C1=C(Nc2ccccc2)CC(c2ccc(Br)cc2)N(c2ccccc2)C1c1ccc(Br)cc1 (centres undefined)
[1]
  inhibition at 10 µg/mL: 100%
[2]
  inhibition at 5 µg/mL: 100%
[3]
  inhibition at 2.5 µg/mL: 85%
[4]
  inhibition at 1.25 µg/mL: 46%

## CCOC(=O)C1=C(Nc2ccc(Cl)cc2)CC(c2ccc(Cl)cc2)N(c2ccc(Cl)cc2)C1c1ccc(Cl)cc1 (centres undefined)
[1]
  inhibition at 10 µg/mL: 83%
[2]
  inhibition at 5 µg/mL: 66%
[3]
  inhibition at 2.5 µg/mL: 0%
[4]
  inhibition at 1.25 µg/mL: 0%

## CCOC(=O)C1=C(Nc2ccc(OC)cc2)CC(c2ccccc2)N(c2ccc(OC)cc2)C1c1ccccc1 (centres undefined)
[1]
  inhibition at 10 µg/mL: 100%
[2]
  inhibition at 5 µg/mL: 100%
[3]
  inhibition at 2.5 µg/mL: 100%
[4]
  inhibition at 1.25 µg/mL: 100%
[5]
  inhibition at 0.78 µg/mL: 66%
[6]
  inhibition at 0.39 µg/mL: 33%
[7]
  inhibition at 0.09 µg/mL: 0%
[8]
  inhibition at 0.05 µg/mL: 0%
[9]
  inhibition at 0.19 µg/mL: 0%

## CCOC(=O)C1=C(Nc2ccccc2)CC(c2ccccc2)N(c2ccccc2)C1c1ccccc1 (centres undefined)
[1]
  inhibition at 10 µg/mL: 100%
[2]
  inhibition at 5 µg/mL: 100%
[3]
  inhibition at 2.5 µg/mL: 92%
[4]
  inhibition at 1.25 µg/mL: 25%

## COC(=O)C1=C(Nc2ccccc2)CC(c2ccccc2)N(c2ccccc2)C1c1ccccc1 (centres undefined)
[1]
  inhibition at 10 µg/mL: 100%
[2]
  inhibition at 5 µg/mL: 100%
[3]
  inhibition at 2.5 µg/mL: 100%
[4]
  inhibition at 1.25 µg/mL: 100%
[5]
  inhibition at 0.78 µg/mL: 96%
[6]
  inhibition at 0.39 µg/mL: 90%
[7]
  inhibition at 0.09 µg/mL: 0%
[8]
  inhibition at 0.05 µg/mL: 0%
[9]
  inhibition at 0.19 µg/mL: 33%

## COC(=O)C1=C(Nc2ccccc2)CC(c2cccc(Cl)c2)N(c2ccccc2)C1c1cccc(Cl)c1 (centres undefined)
[1]
  inhibition at 10 µg/mL: 100%
[2]
  inhibition at 5 µg/mL: 81%
[3]
  inhibition at 2.5 µg/mL: 81%
[4]
  inhibition at 1.25 µg/mL: 46%

## CCOC(=O)C1=C(Nc2ccc(Cl)cc2)CC(c2cccs2)N(c2ccc(Cl)cc2)C1c1cccs1 (centres undefined)
[1]
  inhibition at 10 µg/mL: 100%
[2]
  inhibition at 5 µg/mL: 100%
[3]
  inhibition at 2.5 µg/mL: 93%
[4]
  inhibition at 1.25 µg/mL: 86%

## COC(=O)C1=C(Nc2ccc(OC)cc2)CC(c2cccs2)N(c2ccc(OC)cc2)C1c1cccs1 (centres undefined)
[1]
  inhibition at 10 µg/mL: 100%
[2]
  inhibition at 5 µg/mL: 100%
[3]
  inhibition at 2.5 µg/mL: 100%
[4]
  inhibition at 1.25 µg/mL: 100%
[5]
  inhibition at 0.78 µg/mL: 100%
[6]
  inhibition at 0.39 µg/mL: 100%
[7]
  inhibition at 0.09 µg/mL: 25%
[8]
  inhibition at 0.05 µg/mL: 16%
[9]
  inhibition at 0.19 µg/mL: 75%

## COC(=O)C1=C(Nc2ccc(Br)cc2)CC(c2ccc(OC)cc2)N(c2ccc(Br)cc2)C1c1ccc(OC)cc1 (centres undefined)
[1]
  inhibition at 10 µg/mL: 100%
[2]
  inhibition at 5 µg/mL: 100%
[3]
  inhibition at 2.5 µg/mL: 91%
[4]
  inhibition at 1.25 µg/mL: 25%

## COC(=O)C1=C(Nc2ccc(OC)cc2)CC(c2ccc(F)cc2)N(c2ccc(OC)cc2)C1c1ccc(F)cc1 (centres undefined)
[1]
  inhibition at 10 µg/mL: 100%
[2]
  inhibition at 5 µg/mL: 100%
[3]
  inhibition at 2.5 µg/mL: 100%
[4]
  inhibition at 1.25 µg/mL: 100%
[5]
  inhibition at 0.78 µg/mL: 100%
[6]
  inhibition at 0.39 µg/mL: 100%
[7]
  inhibition at 0.09 µg/mL: 100%
[8]
  inhibition at 0.05 µg/mL: 91%
[9]
  inhibition at 0.19 µg/mL: 100%

## COC(=O)C1=C(Nc2ccc(Cl)cc2)CC(c2ccc(F)cc2)N(c2ccc(Cl)cc2)C1c1ccc(F)cc1 (centres undefined)
[1]
  inhibition at 10 µg/mL: 100%
[2]
  inhibition at 5 µg/mL: 100%
[3]
  inhibition at 2.5 µg/mL: 100%
[4]
  inhibition at 1.25 µg/mL: 93%

## CCOC(=O)C1=C(Nc2ccccc2)CC(c2cccnc2)N(c2ccccc2)C1c1cccnc1 (centres undefined)
[1]
  inhibition at 10 µg/mL: 100%
[2]
  inhibition at 5 µg/mL: 100%
[3]
  inhibition at 2.5 µg/mL: 100%
[4]
  inhibition at 1.25 µg/mL: 100%
[5]
  inhibition at 0.78 µg/mL: 100%
[6]
  inhibition at 0.39 µg/mL: 100%
[7]
  inhibition at 0.09 µg/mL: 42%
[8]
  inhibition at 0.05 µg/mL: 42%
[9]
  inhibition at 0.19 µg/mL: 97%

## CCN(CC)CCCC(C)Nc1ccnc2cc(Cl)ccc12 (centres undefined) [CHLOROQUINE]
[10]
  MIC: 0.025 µg/mL (≈ 0.0782 µM)
[1]
  inhibition at 10 µg/mL: 100%
[2]
  inhibition at 5 µg/mL: 100%
[3]
  inhibition at 2.5 µg/mL: 97%
[4]
  inhibition at 1.25 µg/mL: 86%
[5]
  inhibition at 0.78 µg/mL: 100%
[6]
  inhibition at 0.39 µg/mL: 100%
[7]
  inhibition at 0.09 µg/mL: 86%
[8]
  inhibition at 0.05 µg/mL: 54%
[9]
  inhibition at 0.19 µg/mL: 97%
